# Screens deposited in PubChem by several laboratories.
# Compounds with a hit are over-represented: about 5.1% of the library has one in this group of screens.
# NF-kB expr up: raises NF-kB expression in human neuronal cells; NF-kB reporter expression; hits give high values; actives 1.6% (n = 190,000); AID 1239; fold change at 12.5 µM; in the data active means fold change above about 3.3
# APP 5'UTR act: activates APP 5'UTR luciferase reporter; SH-SY5Y APP 5'UTR luciferase reporter, luminescence; zero percent = DMSO vehicle wells; activation, % at 2 µM; actives 1% (n = 190,000);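 active means activation above a set limit, based on mean plus 3 SD of controls, cut at about 140% in these data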
# STAT1 blocker: inhibitors of IFN-gamma induced STAT1 signaling; actives 0.35% (n = 200,000); NIH 3T3 STAT1-luciferase reporter, luminescence; inhibition, % at 5.5 µM; AID 920;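 active means inhibition above a set limit, the mean inhibition across all tested compounds plus 3 SD, cut at about 34% in these data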
# STAT3 blocker: reduces IL-6 driven STAT3 reporter signal. actives 0.89% (n = 190,000). U3A cells, IL-6 STAT3-luciferase reporter, luminescence; host cell line lacks STAT1. inhibition, % at 5.5 µM;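 active means inhibition above the mean inhibition across all screened compounds plus 3 SD, cut at about 44% in these data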
# STAT3 activator: STAT3 signaling activation; AID 871; actives 0.91% (n = 190,000); activation (% of control), % at 5.6 µM; U3A cells, IL-6 STAT3-luciferase reporter, luminescence; 100% = signal with IL-6 EC80 alone;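 active means activation above the screen-wide mean of compound activation plus 3 SD, cut at about 130% in these data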
#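 Material: STAT3-luciferase reporter U3A cells. Controls: IL-6-treated wells, 100% activation. Read-out: % activation versus median of IL-6-stimulated wells. Probe or stimulus: IL-6 stimulus at 33 ng/mL final. Timing: compound 1 h, then IL-6 6 h at 37 °C. Signal: reporter luminescence signal.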
# STAT1 activator: increases IFN-gamma driven STAT1 reporter signal | activation (% of control), % at 5.5 µM | NIH 3T3 STAT1-luciferase reporter, luminescence; 100% = IFN-gamma alone, no compound | actives 2.6% (n = 200,000);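 active means activation above the screen-wide mean activation plus 3 SD, cut at about 130% in these data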
# A number is an active result; i = inactive; nt = not tested or not shown.
SMILES,NF-kB expr up,APP 5'UTR act,STAT1 blocker,STAT3 blocker,STAT3 activator,STAT1 activator
Cc1ccc(/C(N)=N/OC(=O)CSc2ccccc2)cc1,i,180.3,i,i,i,129.6
O=C1CSC(c2c(F)cccc2Cl)N1c1cccc(F)c1 (stereo not drawn),i,i,i,i,i,i
Nc1c(-c2ccc(Cl)cc2)nnn1-c1ccccc1,i,i,i,i,i,132
O=C(NCc1ccco1)C(=O)NCC1OCCN1S(=O)(=O)c1ccc(Cl)cc1 (stereo not drawn),i,i,i,i,i,i
Cc1cc(NC(=O)c2c(F)cccc2Cl)n(-c2nc3ccccc3[nH]2)n1,i,i,i,i,i,i
NS(=O)(=O)c1ccc(Nc2ncccc2[N+](=O)[O-])cc1,i,i,i,i,i,i
CCSc1nc2c(c(=O)[nH]1)C(c1cccnc1)C(C(=O)OC)=C(C)N2 (stereo not drawn),i,i,i,i,i,i
CS(=O)(=O)Nc1ccccc1C(=O)Nc1ccc2c(c1)OCCO2,i,i,i,i,i,i
CC(C)[C@@H]1N[C@]2(C(=O)Nc3ccccc32)[C@@H]2C(=O)N(c3cccc(C(F)(F)F)c3)C(=O)[C@@H]21,i,i,i,i,i,i
Cc1ccc(NC(=O)c2ccco2)cc1C,i,i,i,i,i,132
COc1cccc2cc(C(=O)N3CCCCC3C)c(=O)oc12 (stereo not drawn),i,i,i,i,i,i
O=C(c1ccccc1)c1cccc(NC(=O)c2ccco2)c1,i,i,i,i,i,129
Cc1cc(C)n2nc(-c3cnn(C)c3C(F)(F)F)cc2n1,i,i,i,i,i,i
Clc1ccc(/C=C/c2nc3ccccc3[nH]2)cc1,3.8,nt,53,94,i,i
O=C1NC2(CCCCC2)Cc2ccccc21,i,i,i,i,i,i
O=C(CSc1nc2ccccc2[nH]1)c1ccco1,i,i,i,i,i,i
O=C1CCC(=O)N1c1ccc(-c2nc3ccccc3s2)cc1,i,i,68.0,86.5,i,i
CCc1ccc(-c2ccc(C(=O)C(F)(F)F)[nH]2)cc1,4.5,179,i,i,i,i
CCN(CCn1cccn1)C(=O)CCc1nnc(CCCc2ccccc2)o1,4.1,i,i,i,i,147
CC1CN(S(=O)(=O)c2ccc(C(=O)Nc3nc(-c4cc5ccccc5o4)cs3)cc2)CC(C)O1 (stereo not drawn),i,i,i,i,i,i
COc1cc(OC)cc(C(=O)Nc2nc3ccc(S(C)(=O)=O)cc3s2)c1,i,i,i,i,i,i
Clc1ccc(-c2nc3nc4ccccc4nc3n2Cc2ccco2)cc1,3.7,i,i,i,i,i
CCOc1c(Cl)cc(C(=O)Nc2ccccc2C(=O)O)cc1Cl,3.96,i,i,i,i,i
COc1ccc(-c2nnc(N(C)C(=O)C3CCOC3)s2)cc1 (stereo not drawn),i,157,i,i,i,i
CCCCC(CC)Cn1c2nc3ccccc3nc2c2c(=N)oc(C)nc21 (stereo not drawn),i,i,i,i,i,i
SMILES,NF-kB expr up,APP 5'UTR act,STAT1 blocker,STAT3 blocker,STAT3 activator,STAT1 activator
CCc1cc2c(=O)n(-c3ccc(Br)cc3)cnc2s1,i,i,i,i,i,137
Cn1/c(=N/N=C/c2ccc(N3CCOCC3)cc2)sc2ccccc21,i,i,i,i,i,129
CC(C)(C)C(=O)NC(=S)Nc1cccc(C(=O)O)c1,nt,i,i,i,i,131
N/C(=N\OC(=O)Cc1ccccc1)c1cccc(Br)c1,nt,i,i,i,i,i
Cc1cccc(CSc2nc3c(cc2C#N)CCC3)c1,i,i,i,i,i,i
O=c1c2cc(N3CCOCC3)ccc2[nH]c(=S)n1CCc1ccccc1,i,i,i,i,i,132
CCOC(=O)c1c(C)nc2sc3c(=O)n(-c4ccc(C(C)=O)cc4)cnc3c2c1-c1ccc(OC)cc1,i,i,i,i,i,i
CCCn1nnc(NC(=O)c2ccccc2Cl)n1,i,i,i,i,i,i
COc1ccc2nc(NC(=S)NC(=O)c3ccco3)sc2c1,i,161,i,i,i,146
Cc1cc(C2=NNC(=NC3CC3)SC2)c(C)n1-c1c(C)n(C)n(-c2ccccc2)c1=O,i,i,i,i,i,i
COc1ccc(C(=O)Nc2nc(-c3cccs3)cs2)cc1,i,i,i,i,i,137
N#Cc1cc2c(nc1SCc1nc3ccccc3[nH]1)CCC2,i,248,i,i,i,i
Cc1cc(C)cc(N(CC(=O)O)S(=O)(=O)c2c(C)[nH]c(=O)[nH]c2=O)c1,i,i,i,i,i,i
Cc1cccc(-n2ncc3c(NC(C)C)ncnc32)c1,5,158,i,i,i,150
C(=N\Nc1nc2ccccc2[nH]1)/c1ccccc1,i,i,i,i,i,i
O=C(COc1ccccc1[N+](=O)[O-])Nc1ccc2c(c1)OCO2,nt,i,i,i,i,150.1
O=C(Nc1cnc2sccn2c1=O)c1ccccc1Cl,i,i,i,i,i,139.7
N/C(=N\OC(=O)c1ccc2ccccc2c1)c1ccccn1,4.28,158.2,70.6,76.4,i,i
Cn1c(Sc2ccc(Br)cc2)c(C=O)c2ccccc21,i,i,i,i,157,i
COc1ccccc1C(=O)N(NC(=O)Oc1ccccc1)C(C)(C)C,i,i,i,i,i,i
Cn1nnnc1SCC(=O)Nc1ccccc1C(=O)NCc1ccccc1,i,i,i,i,i,i
CC(C)Oc1cccc(C(=O)NC(=S)Nc2ccccc2)c1,i,i,i,i,i,145
O=C(Nc1cccc(-c2nc3ccccc3s2)c1)c1cccs1,i,i,i,i,i,140
O=C(O)c1c(-c2ccc(Cl)cc2)cn2ccccc12,i,i,i,i,i,135
CCc1ccc(C(=O)COC(=O)c2cccs2)cc1,i,156,i,i,i,i
SMILES,NF-kB expr up,APP 5'UTR act,STAT1 blocker,STAT3 blocker,STAT3 activator,STAT1 activator
C=CCNc1nc(-c2ccc(O)c(C(N)=O)c2)cs1,i,i,i,i,i,i
CCc1ccc2oc(-c3ccc(OC)cc3)cc(=Nc3c(C)n(C)n(-c4ccccc4)c3=O)c2c1,i,173,i,i,i,i
CCOC(=O)c1ccc(Nc2ccc(-c3ccc(OC)c(OC)c3)nn2)cc1,i,i,i,i,i,i
C=COCCNC(=O)C(=O)NCC(C)C,nt,i,i,i,i,i
Cc1cccc(/C=C2\CCC(=C3SCCCS3)C2=O)c1,i,172,i,i,i,i
Cc1ccc(C(=O)NCC(=O)OCC(=O)c2ccc3c(c2)NC(=O)CO3)cc1C,i,i,i,i,i,i
Cn1c(=O)c2c(ncn2CC(=O)OCc2ccccc2)n(C)c1=O,i,i,i,i,i,i
COC(=O)N/N=C(\C)c1ccc(-n2ccnc2)cc1,i,i,i,i,i,i
COc1ccc(CC(=O)NCc2nc(-c3ccccc3)no2)cc1,i,i,i,i,i,i
